# According to PubChem BioAssay AID493091 (Sanford-Burnham Center for Chemical Genomics, 2011):
# Several values for one entry are separate records, joined by “and”; a condition that tells them apart may be missing. Identical values can stand only once. Hit rate of the full screen: of about 340,000 compounds, about 3,000 (0.88%) were called active. The full list was thinned out, with actives kept by preference. A number with no mark means an inactive call.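 The calls were made as follows: active = inhibition above about 50% at 20 µM (limit read from the data); inactive = the rest.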
# Biological target: Carboxy-terminal domain RNA polymerase II polypeptide A small phosphatase 1 (Homo sapiens) (UniProt Q9GZU7)
# Experiment: Scp-1 phosphatase inhibitors, primary screen, biochemical, colorimetric, uHTS (AID 493091);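 also: plate controls were DMSO wells with enzyme for no effect and wells lacking enzyme for full effect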
# Settings: Recombinant Scp1, phosphopeptide, malachite green phosphate absorbance; at 20 µM; active compounds read high
# Procedure, shortened: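 Test system: SCP-1 phosphatase catalytic domain, residues 76-261; measured by: colorimetric phosphate reagent with accelerator and stabiliser, absorbance at 630 nm; timing: enzyme reaction 45 min at room temperature, colour 5 min, stabilisation 30 min; also added: Phosphorylated 17-residue peptide substrate; compound dosing: one concentration, 20 µM, with 1.0% DMSO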
# Chain of Carboxy-terminal domain RNA polymerase II polypeptide A small phosphatase 1 (Homo sapiens) (Q9GZU7 76-261 limits assumed): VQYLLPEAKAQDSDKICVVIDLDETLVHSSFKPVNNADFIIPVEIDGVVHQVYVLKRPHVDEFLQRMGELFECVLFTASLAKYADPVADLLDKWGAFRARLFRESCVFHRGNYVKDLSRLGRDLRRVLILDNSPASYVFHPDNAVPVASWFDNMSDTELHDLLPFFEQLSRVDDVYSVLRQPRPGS
row,SMILES,inhibition
1,O=c1c(Cl)c(NCc2ccc(F)cc2Cl)cnn1C12CC3CC(CC(C3)C1)C2,17.9%
2,Cc1c(CCOC(=O)CC23CC4CC(CC(C)(C4)C2)C3)sc[n+]1Cc1ccc([N+](=O)[O-])cc1,12.7% and 5.4%
3,Cc1ccccc1NC(=O)CSC(=O)c1ccccc1,-4.57%
4,CN(CC(=O)Nc1ccc(Cl)cc1)C(=O)CNC(=O)c1ccc2ccccc2c1,-10%
5,Cc1nn(Cc2ccccc2)c(C)c1C(=O)NCCN1C(=O)S/C(=C\c2ccc(F)cc2)C1=O,-5.22%
6,Cc1ccc(CN2CCN(c3ccccc3Cl)CC2)o1,51% (active)
7,COc1cc(/C=C2/C(=O)NN(c3cccc(Cl)c3)C2=O)cc(Br)c1O,2.98%
8,COc1ccccc1CNC(=O)c1ccc(CS(=O)(=O)c2ccccc2)o1,-4.06%
9,COc1ccc(NS(=O)(=O)c2ccc(N3CCN(CCO)CC3)c([N+](=O)[O-])c2)cc1,-2.43%
10,COc1ccc(Cl)cc1NC(=O)CCS(=O)(=O)c1cc2c(cc1C)NC(=O)CO2,-1.24%
11,C#CCOCCOCCOCCNc1nc(N2CCN(C(=O)C([C@@H](C)O)n3cc([C@@H](N)CCCCN)nn3)CC2)nc(N2CCN(C(=O)[C@H](CCCCN)n3cc(CN)nn3)CC2)n1 (some centres not stated),-0.3%
12,O=C(CSc1nnc(N2CCOCC2)n1-c1cccc(F)c1)N1CCN(c2ccccn2)CC1,-3.89%
13,CCCCNC(=O)CCn1nc(-c2ccc(Cl)cc2)ccc1=O,6.19%
14,O=C(NN1C(=O)C2C3C=CC(O3)C2C1=O)c1ccccc1 (configuration not stated),56% (active)
15,CC(C)OC(=O)CN1CCN(c2ccc(Cl)cc2)CC1,4.48%
16,O=[N+]([O-])c1ccc(N2CCOCC2)cc1,-2.71%
17,COC(=O)C1C(=O)NCC1c1ccc(OC)cc1 (configuration not stated),-1.05%
18,O=C(Nc1cc(S(=O)(=O)N2CCCCC2)ccc1Cl)C1COc2ccccc2O1 (configuration not stated),55.3% (active)
19,CC1(C)CC(=O)C2=C(C1)NCN(CCCN1CCOCC1)C2,-1.79%
20,Cc1ccc(N=Cc2c(O)n(-c3nccs3)c(=O)c3ccccc23)c(C)c1,51.3% (active)
21,COc1ccc(C2C3=C(OC(C)=O)c4ccccc4C3=Nc3c2c(=O)n(C)c(=O)n3C)cc1 (configuration not stated),-10.3%
22,COc1ccc(Cc2nnc(SCC(=O)Nc3ccc(C)c(Cl)c3)[nH]c2=O)cc1,48%
23,O=C(Nc1ccc(Cl)cc1)C1c2cccc[n+]2CC(=O)N1Cc1ccc2c(c1)OCO2 (configuration not stated),39.5%
24,CCN(Cc1cc2cc(C)ccc2[nH]c1=O)S(=O)(=O)c1ccccc1,-4.68%
25,CCN(CC)C(=O)CS(=O)CC(=O)Nc1cc(OCCOC)c(Cl)cc1Cl (configuration not stated),1.24%

row,SMILES,inhibition
1,CN(c1ccccc1)S(=O)(=O)c1ccc(Cl)c(C(=O)OCC(=O)NCc2ccco2)c1,81.1% (active)
2,CCCCCN1CC(O)=C(c2ccccc2)C1=N,-2.2%
3,C=CCOc1ccc(/C=C/C(=O)OCC(=O)NC2CCCCCC2)cc1,22%
4,CCOCCCNC(=S)Nc1ccc2nc(N3CCN(CC)CC3)cc(C)c2c1,-1.55%
5,CC(C)c1cc(NCc2ccccn2)n2c(nc3ccccc32)c1C#N,-0.31%
6,CC(C)NC(=O)C(c1ccc(F)cc1)N(C(=O)CCC(=O)Nc1ccccn1)c1ccccc1F (configuration not stated),-5.49%
7,CC1=CC(C)(C)N(C(=O)CSc2nnc(-c3ccccc3)o2)c2ccc(C)cc21,-2.74%
8,C#CCOCCOCCOCCNc1nc(N2CCN(C(=O)CCCCCCCCCCNC(=O)[C@H](CCCCN)n3cc(C)nn3)CC2)nc(N2CCN(C(=O)CCCCCCCCCCNC(=O)[C@H](CO)n3cc(CCCSC)nn3)CC2)n1,26.8%
9,Cn1cnc([N+](=O)[O-])c1Sc1ccccc1,-15.4%
10,COC(=O)c1ccccc1NC(=O)CN(Cc1ccc(Cl)cc1)S(C)(=O)=O,-4.27%
11,CCCCCN(C(=O)CCC(=O)OCC(=O)NC1CCC(C)CC1)c1c(N)n(CCCC)c(=O)[nH]c1=O (configuration not stated),3.11%
12,COc1ccc(Cc2nnc(NS(=O)(=O)Cc3ccccc3)s2)cc1,-2.23%
13,CN(CCc1ccccn1)S(=O)(=O)c1ccc2c3c(cccc13)C(=O)N2,0.36%
14,Cc1nn2c3cc(N4CCOCC4)ccc3nc2c2ccccc12,7.49%
15,CC(=O)Nc1ccc(N2C(=O)CCC2=O)cc1C,75.8% (active)
16,COCCOC(=O)C1=C(C)NC(=O)NC1c1cc2c(cc1Br)OCO2 (configuration not stated),-6.54%
17,COc1ccccc1N(C)C(=O)c1cc(S(=O)(=O)N2CCc3ccccc32)cn1C,-4.84%
18,O=C(CNC(=O)C12CC3CC(CC(C3)C1)C2)OCC(=O)N1CCCCC1,-0.76%
19,COC(=O)c1ccc(S(=O)(=O)c2ccc(C(=O)OC)s2)s1,-2.05%
20,COc1ccccc1OCCOc1ccc(/C=C2\C(=N)N3N=C(C)SC3=NC2=O)cc1,-7.04%
21,O=C(Nc1cccc(F)c1)c1cc(-c2ccco2)nc2ccccc12,57.4% (active)
22,Cc1cc(C)cc(N(CC(=O)NCC2CCCO2)S(=O)(=O)c2c(C)noc2C)c1 (configuration not stated),-3.08%
23,Cc1ccc(NC(=O)CN2C(=O)NC(C)(c3ccc(Cl)cc3)C2=O)c(Br)c1 (configuration not stated),-3.83%
24,COc1ccc(C2=Nc3cc(C)ccc3OC2)cc1,-3.61%
25,Cc1ccc(OCC(=O)NCCCNC(=O)c2cccnc2)cc1C,3.67%

row,SMILES,inhibition
1,Cc1ccc(Cc2nnc(SCC(=O)Nc3ccc(C)cc3C)[nH]c2=O)cc1,53.8% (active)
2,COc1ccc(NC2CCCN(C(=O)c3ccncc3)C2)cc1 (configuration not stated),3.08%
3,CC(C)c1ccc(NC(=S)NNc2ccc(Cl)c(C(=O)O)c2)cc1,54.9% (active)
4,OC1CSc2nc3ccccc3n2C1 (configuration not stated),-14.6%
5,COc1cccc2sc(N(CCCN(C)C)C(=O)C(c3ccccc3)c3ccccc3)nc12,59.4% (active)
6,Cc1ccc(C(=O)Nc2sc(Cc3ccc4c(c3)OCO4)c(C)c2C(N)=O)cc1,-8.44%
7,Cc1cccc(N2CCN(Cc3nc(C4CC4)no3)CC2)n1,-8.45%
8,O=C(CNCc1cccs1)Nc1cc(S(=O)(=O)N2CCCC2)ccc1Cl,1.26%
9,O=C(c1ccc(CS(=O)(=O)c2ccccc2)o1)N1CCN(c2ccccc2)CC1,62.1% (active)
10,C/C(=N\Nc1ncc(Cl)cc1Cl)c1ccc(S(=O)(=O)NCc2ccco2)cc1,-6.85%
11,NNC(=O)C1CC(O)CN1S(=O)(=O)c1ccc(Cl)cc1 (configuration not stated),-8.23%
12,C[N+](C)(C)CCNC(=O)c1cc[n+](Cc2ccccc2)c(/C=N/O)c1,99.5% (active)
13,O=C(Nc1nnc(SCc2ccccc2Cl)s1)c1cccc([N+](=O)[O-])c1,-14%
14,O=C(NCc1ccccn1)C1CCN(S(=O)(=O)c2ccc(Br)cc2)CC1,3.99%
15,O=C(CNC(=O)c1ccc(Br)o1)Nc1ccccc1,-5.1%
16,Cc1ccc(CCNC(=O)c2ccc3nc4ccccc4c(=O)n3c2)cc1,60.3% (active)
17,CN(CC(=O)NCCc1ccccn1)S(=O)(=O)c1ccc(Cl)cc1,-6.06%
18,Cc1cccc(-[n+]2c(-c3cccc(Br)c3)[nH]c3nc4ccccc4nc32)c1,-8.9%
19,Cc1[nH]c2ccccc2c1/C=N/NC(=O)CNC(=O)c1ccc2c(c1)OCO2,-5.09%
20,O=C(COC(=O)[C@H](Cc1ccccc1)NC(=O)c1cccs1)Nc1cc(F)ccc1F,-10.5%
21,COc1ccc(NC(=O)CN(C)C(=O)/C=C/c2cn(Cc3ccccc3)nc2-c2cccnc2)cc1,97.8% (active)
22,Cc1c(CCC(=O)O)c(=O)oc2cc(OCc3ccc(Br)cc3)ccc12,53.3% (active)
23,C[C@@H]1CN([C@@H](C)CO)C(=O)c2cccc(NS(=O)(=O)c3ccc(F)cc3)c2O[C@H]1CN(C)C(=O)NC1CCCCC1,-0.48%
24,CCOc1ccc(S(=O)(=O)N/N=C(\C)c2ccc(Cl)c(Cl)c2Cl)cc1,-6.85%
25,CCNC(=S)NNC(=O)c1ccc2ncccc2c1,-9.05%

row,SMILES,inhibition
1,Nc1ccccc1SC(C[N+](=O)[O-])c1ccccc1 (configuration not stated),2.72%
2,CC(=O)c1ccc(NC(=O)C(C)N(C)CC(=O)Nc2ccccc2Cl)cc1 (configuration not stated),9.97%
3,O=C(CNC(=O)c1cc2c(s1)CCC2)Nc1ccccc1Br,-7%
4,O=C(NN=Cc1ccccc1)c1ccccc1,-6.69%
5,COc1ccc(S(=O)(=O)N2CCN(CC(=O)N3CCOCC3)CC2)cc1OC,-0.04%
6,Clc1ccccc1CSc1nnc(-c2ccco2)c(-c2ccco2)n1,76.5% (active)
7,O=C(COC(=O)c1ccccc1)Nc1cccc(S(=O)(=O)N2CCOCC2)c1,-6.52%
8,CC(=O)N1CCN(C(=O)c2cc(-c3ccc(C)o3)nc3ccccc23)CC1,-8.9%
9,CCCCCC(=O)Nc1ccc(S(=O)(=O)Nc2ccc(Cl)nn2)cc1,4.6%
10,Cc1cc(C)cc(C(=O)NC2C(=O)N3C(C(=O)O)=C(CSc4nnc(C)s4)CSC23)c1 (configuration not stated),4.73%
11,Cc1cccc(N=Nc2c(O)[nH]c3ccc(F)cc23)c1,-10.6%
12,Cn1c2ccccc2c(=O)c2c(=O)n(Cc3ccco3)c(COc3ccccc3)nc21,92.9% (active)
13,Cc1nnc(SCc2cccc(Cl)c2)n(N)c1=O,-7.11%
14,Cc1ccc(N2C(=O)N3[C@@H]4c5ccccc5OC[C@@H]4[C@@H](c4ccccc4)[C@@]3(C)C2=O)cc1,-17.6%
15,O=C(CCC1CCCN(C(=O)c2ccc(F)c(F)c2)C1)N1CCN(c2ccccn2)CC1 (configuration not stated),-8.35%
16,COC(=O)c1ccccc1NC(=O)C1(S(=O)(=O)c2ccc(Cl)cc2)CC1,82.2% (active)
17,Cc1ccccc1C(=O)NCC(c1ccco1)N1CCc2ccccc21 (configuration not stated),3.6%
18,CSCCC(NS(=O)(=O)c1ccc(C)cc1)C(=O)N(C)CC(=O)Nc1ccccc1Br (configuration not stated),-5.24%
19,O=C(NCCN1C(=O)S/C(=C\c2cccnc2)C1=O)c1cccc(OC(F)F)c1,-7.82%
20,CC(=O)Nc1ccccc1Sc1ccc2c3c(cccc13)C(=O)N(c1ccc(C)cc1)C2=O,53.1% (active)
21,Cc1ccc(CCCOC(=O)C[N+]2(C)CCCCC2)cc1,4.77%
22,Cc1ccc(NC(=O)c2cc(-c3ccc(C)o3)nc3ccccc23)nc1,67.5% (active)
